Data: the array DNA melting data of Ke et al. (doi:10.1101/2024.01.08.574731)

Experiments:
[1] = folding enthalpy; higher = less favourable; fluorescence melt of hairpins on a sequencing array, two-state fit; conditions: sodium 0.088 M
Procedure, shortened: (§1)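 Melting temperature and folding enthalpy were derived from bootstrapped two-state fits. The fitted temperatures were raised by 9.35 °C to agree with UV melts, and four replicates were combined by inverse variance. The underlying data were Cy3 fluorescence images of library hairpins, with annealed Cy3 and quencher oligos, on a sequenced MiSeq flow cell in 50 mM Na-HEPES pH 8.0, 25 mM NaCl, taken in 2.5 °C steps up to 60 °C, normalised to pre-quench Cy3 and to control constructs.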

[2] = melting temperature; fluorescence melt of hairpins on a sequencing array, two-state fit, raised by 9.35 °C to match UV melts; conditions: sodium 0.088 M
Procedure, shortened: as §1

Work on GTTTTCGAAAGAAAAAAC ((((((....)))..))) yielded a folding enthalpy [1] of -11.1 kcal/mol and a Tm [2] of 29.8 °C.
Work on GTTTTCGAAAGAAAAAC ((((((....))).))) yielded a folding enthalpy [1] of -15.8 kcal/mol and a Tm [2] of 39.2 °C.
In the case of GTTTTGAAAAAAAC (((((....))))), the folding enthalpy [1] is reported as -12 kcal/mol and the Tm [2] is reported as 37.6 °C.
Work on GTTTTGGGAAACTAAAGC (.(((.(....).))).) yielded a folding enthalpy [1] of -16.3 kcal/mol and a Tm [2] of 27.3 °C.
With GTTTTTCGAAAGAAAAC (((.(((....)))))) the folding enthalpy [1] was -21.4 kcal/mol and the Tm [2] was 35.8 °C.
Work on GTTTTTGGAAACAAAAAC (((((((....))))))) yielded a folding enthalpy [1] of -41.9 kcal/mol and a Tm [2] of 51.5 °C.
For GTTTTTGGAAACAAAGAC ((.((((....)))).)), the folding enthalpy [1] was -24.5 kcal/mol and the Tm [2] was 34 °C.
Work on TAACGGAAACGTTA (((((....))))) yielded a folding enthalpy [1] of -18.4 kcal/mol and a Tm [2] of 41.3 °C.
With TACAGGAAACTGTA (((((....))))) the folding enthalpy [1] was -14.5 kcal/mol and the Tm [2] was 37.7 °C.
Work on TACCAGAAATGGTA (((((....))))) yielded a folding enthalpy [1] of -13.3 kcal/mol and a Tm [2] of 37.5 °C.
TACCGGAAACGGTA (((((....))))) gave a folding enthalpy [1] of -16 kcal/mol and a Tm [2] of 50.2 °C.
With TACGTGAAAACGTA (((((....))))) the folding enthalpy [1] was -16.8 kcal/mol and the Tm [2] was 43.5 °C.
TAGTGGAAACACTA (((((....))))) gave a folding enthalpy [1] of -14.9 kcal/mol and a Tm [2] of 40.9 °C.
In the case of TATCCGAAAGGATA (((((....))))), the folding enthalpy [1] is reported as -16.6 kcal/mol and the Tm [2] is reported as 56.5 °C.
For TCTACGAAAGTAGA (((((....))))), the folding enthalpy [1] was -16.4 kcal/mol and the Tm [2] was 47.8 °C.
TCTGTGAAAACAGA (((((....))))) showed a folding enthalpy [1] of -17.6 kcal/mol and a Tm [2] of 42.4 °C.
With TGAACGAAAGTTCA (((((....))))) the folding enthalpy [1] was -20.6 kcal/mol and the Tm [2] was 53.3 °C.
In the case of TGAAGGAAACTTCA (((((....))))), the folding enthalpy [1] is reported as -13.9 kcal/mol and the Tm [2] is reported as 31.8 °C.
In the case of TGAATGAAAATTCA (((((....))))), the folding enthalpy [1] is reported as -9.75 kcal/mol and the Tm [2] is reported as 30.4 °C.
With TGACGGAAACGTCA (((((....))))) the folding enthalpy [1] was -23.7 kcal/mol and the Tm [2] was 52.5 °C.
Sequence TGAGAGAAATCTCA (((((....))))) has a folding enthalpy [1] of -9.57 kcal/mol and a Tm [2] of 28.2 °C.
Sequence TGAGGGAAACCTCA (((((....))))) has a folding enthalpy [1] of -20.9 kcal/mol and a Tm [2] of 42.2 °C.
TGATGGAAACATCA (((((....))))) showed a folding enthalpy [1] of -22 kcal/mol and a Tm [2] of 41.3 °C.
Sequence TGCCTGAAAAGGCA (((((....))))) has a folding enthalpy [1] of -17.5 kcal/mol and a Tm [2] of 59.1 °C.
With TGGTCGAAAGACCA (((((....))))) the folding enthalpy [1] was -19.1 kcal/mol and the Tm [2] was 66.8 °C.
TGGTGGAAACACCA (((((....))))) gave a folding enthalpy [1] of -22.2 kcal/mol and a Tm [2] of 52.4 °C.
With TGTCGGAAACGACA (((((....))))) the folding enthalpy [1] was -16.3 kcal/mol and the Tm [2] was 60 °C.
TTCAGGAAACTGAA (((((....))))) gave a folding enthalpy [1] of -13.5 kcal/mol and a Tm [2] of 35.7 °C.
For TTGACGAAAGTCAA (((((....))))), the folding enthalpy [1] was -21.4 kcal/mol and the Tm [2] was 54.1 °C.
In the case of TTTGTGAAAACAAA (((((....))))), the folding enthalpy [1] is reported as -12.6 kcal/mol and the Tm [2] is reported as 35.6 °C.
